ChEMBL document CHEMBL1240515, “Discovery of mitogen-activated protein kinase-interacting kinase 1 inhibitors by a comprehensive fragment-oriented virtual screening approach” (J Med Chem, 2010)
Values belong to the compound of their own block, whether it stands above or below them.

How the values were obtained:
[1] = molecular target: T1, MAP kinase-interacting serine/threonine-protein kinase 1 (Homo sapiens, UniProt Q9BUB5); test: Inhibition of MNK1
Target sequence in this assay (Q9BUB5 whole entry): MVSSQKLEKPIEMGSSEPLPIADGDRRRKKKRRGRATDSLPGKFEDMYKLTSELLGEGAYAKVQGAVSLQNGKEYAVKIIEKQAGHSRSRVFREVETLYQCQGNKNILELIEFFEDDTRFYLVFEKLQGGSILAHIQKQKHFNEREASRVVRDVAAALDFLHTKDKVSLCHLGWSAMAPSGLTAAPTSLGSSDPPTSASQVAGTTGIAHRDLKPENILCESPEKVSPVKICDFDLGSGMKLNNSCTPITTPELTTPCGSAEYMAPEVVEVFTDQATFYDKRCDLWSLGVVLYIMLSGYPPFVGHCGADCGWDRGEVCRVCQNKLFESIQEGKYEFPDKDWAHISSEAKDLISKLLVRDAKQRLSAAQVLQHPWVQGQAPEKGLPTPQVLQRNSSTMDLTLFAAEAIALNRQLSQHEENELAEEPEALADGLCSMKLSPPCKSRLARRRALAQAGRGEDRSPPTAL

[2] = molecular target: T2, MAP kinase-interacting serine/threonine-protein kinase 2 (Homo sapiens, UniProt Q9HBH9); test: Inhibition of MNK2 at 5 uM
Procedure, shortened: (§1)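 Recombinant MNK1 (4 μg/mL) or MNK2 (0.7 μg/mL) final. Reaction contained 100 μM ATP and 300 μM eIF4E-derived peptide, run 60 min at 30 °C. ADP was detected by resorufin fluorescence. Tested at 5 μM in duplicate.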

[3] = molecular target: T1, MAP kinase-interacting serine/threonine-protein kinase 1; test: Inhibition of MNK1 at 5 uM; procedure, shortened: as §1
Target sequence in this assay (Q9BUB5 whole entry, looked up): as the sequence (Q9BUB5 whole entry) above

[4] = molecular target: T2, MAP kinase-interacting serine/threonine-protein kinase 2; test: Inhibition of MNK2
[5] = molecular target: Mitogen-activated protein kinase 3 (Homo sapiens) (UniProt P27361); test: Inhibition of ERK1 at 5 uM
Procedure, shortened: (§2)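 Single-concentration panel run at an outside kinase screening provider. The compound was tested at 5 μM in duplicate.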

[6] = molecular target: Inhibitor of nuclear factor kappa-B kinase subunit beta (Homo sapiens) (UniProt O14920); test: Inhibition of IKK-beta at 5 uM; procedure, shortened: as §2
[7] = molecular target: Epidermal growth factor receptor (Homo sapiens) (UniProt P00533); test: Inhibition of EGFR at 5 uM; procedure, shortened: as §2
[8] = molecular target: RAC-alpha serine/threonine-protein kinase (Homo sapiens) (UniProt P31749); test: Inhibition of AKT1 at 5 uM; procedure, shortened: as §2
[9] = molecular target: Casein kinase I isoform alpha (Homo sapiens) (UniProt P48729); test: Inhibition of CK1alpha1 at 5 uM; procedure, shortened: as §2
[10] = tested on: Serine/threonine-protein kinase B-raf (Homo sapiens), P15056 [V600E]; test: Inhibition of B-RAFV600E at 5 uM; procedure, shortened: as §2
[11] = molecular target: Serine/threonine-protein kinase pim-2 (Homo sapiens) (UniProt Q9P1W9); test: Inhibition of PIM2 at 5 uM; procedure, shortened: as §2
[12] = molecular target: Mast/stem cell growth factor receptor Kit (Homo sapiens) (UniProt P10721); test: Inhibition of KIT at 5 uM; procedure, shortened: as §2
[13] = molecular target: Tyrosine-protein kinase JAK2 (Homo sapiens) (UniProt O60674); test: Inhibition of JAK2 at 5 uM; procedure, shortened: as §2
[14] = molecular target: Mitogen-activated protein kinase 14 (Homo sapiens) (UniProt Q16539); test: Inhibition of p38alpha at 5 uM; procedure, shortened: as §2
[15] = molecular target: Fibroblast growth factor receptor 1 (Homo sapiens) (UniProt P11362); test: Inhibition of FGFR1 at 5 uM; procedure, shortened: as §2
[16] = molecular target: Dual specificity tyrosine-phosphorylation-regulated kinase 1A (Homo sapiens) (UniProt Q13627); test: Inhibition of DYRK1A at 5 uM; procedure, shortened: as §2
[17] = molecular target: Receptor-type tyrosine-protein kinase FLT3 (Homo sapiens) (UniProt P36888); test: Inhibition of FLT3 at 5 uM; procedure, shortened: as §2
[18] = molecular target: Serine/threonine-protein kinase pim-1 (Homo sapiens) (UniProt P11309); test: Inhibition of PIM1 at 5 uM; procedure, shortened: as §2
[19] = molecular target: Ribosomal protein S6 kinase alpha-1 (Homo sapiens) (UniProt Q15418); test: Inhibition of RPS6KA1 at 5 uM; procedure, shortened: as §2
[20] = molecular target: Dual specificity mitogen-activated protein kinase kinase 1 (Homo sapiens) (UniProt Q02750); test: Inhibition of MEK1 at 5 uM; procedure, shortened: as §2
[21] = molecular target: Insulin-like growth factor 1 receptor (Homo sapiens) (UniProt P08069); test: Inhibition of IGF1R at 5 uM; procedure, shortened: as §2
[22] = molecular target: Serine/threonine-protein kinase 4 (Homo sapiens) (UniProt Q13043); test: Inhibition of MST1 at 5 uM; procedure, shortened: as §2
[23] = molecular target: Serine/threonine-protein kinase Sgk1 (Homo sapiens) (UniProt O00141); test: Inhibition of SGK1 at 5 uM; procedure, shortened: as §2
[24] = molecular target: 3-phosphoinositide-dependent protein kinase 1 (Homo sapiens) (UniProt O15530); test: Inhibition of PDK1 at 5 uM
[25] = molecular target: Platelet-derived growth factor receptor alpha (Homo sapiens) (UniProt P16234); test: Inhibition of PDGFRalpha at 5 uM; procedure, shortened: as §2
[26] = molecular target: Hepatocyte growth factor receptor (Homo sapiens) (UniProt P08581); test: Inhibition of MET at 5 uM; procedure, shortened: as §2
[27] = molecular target: NUAK family SNF1-like kinase 1 (Homo sapiens) (UniProt O60285); test: Inhibition of ARK5 at 5 uM; procedure, shortened: as §2
[28] = molecular target: Focal adhesion kinase 1 (Homo sapiens) (UniProt Q05397); test: Inhibition of FAK at 5 uM; procedure, shortened: as §2

Sequence of RAC-alpha serine/threonine-protein kinase (Homo sapiens) (P31749 whole entry, canonical isoform): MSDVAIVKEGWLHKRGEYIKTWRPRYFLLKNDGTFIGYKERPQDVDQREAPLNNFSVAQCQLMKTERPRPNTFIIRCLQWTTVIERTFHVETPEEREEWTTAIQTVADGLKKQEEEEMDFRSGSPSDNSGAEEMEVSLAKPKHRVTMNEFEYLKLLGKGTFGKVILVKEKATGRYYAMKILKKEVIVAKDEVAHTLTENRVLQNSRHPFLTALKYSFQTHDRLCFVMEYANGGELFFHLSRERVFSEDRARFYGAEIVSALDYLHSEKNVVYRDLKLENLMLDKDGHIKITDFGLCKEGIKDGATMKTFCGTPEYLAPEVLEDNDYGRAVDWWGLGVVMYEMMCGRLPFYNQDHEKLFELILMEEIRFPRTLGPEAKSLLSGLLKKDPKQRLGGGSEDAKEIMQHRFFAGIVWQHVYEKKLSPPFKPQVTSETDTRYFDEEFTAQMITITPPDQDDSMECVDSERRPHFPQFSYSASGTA
Sequence of Inhibitor of nuclear factor kappa-B kinase subunit beta (Homo sapiens) (O14920 whole entry): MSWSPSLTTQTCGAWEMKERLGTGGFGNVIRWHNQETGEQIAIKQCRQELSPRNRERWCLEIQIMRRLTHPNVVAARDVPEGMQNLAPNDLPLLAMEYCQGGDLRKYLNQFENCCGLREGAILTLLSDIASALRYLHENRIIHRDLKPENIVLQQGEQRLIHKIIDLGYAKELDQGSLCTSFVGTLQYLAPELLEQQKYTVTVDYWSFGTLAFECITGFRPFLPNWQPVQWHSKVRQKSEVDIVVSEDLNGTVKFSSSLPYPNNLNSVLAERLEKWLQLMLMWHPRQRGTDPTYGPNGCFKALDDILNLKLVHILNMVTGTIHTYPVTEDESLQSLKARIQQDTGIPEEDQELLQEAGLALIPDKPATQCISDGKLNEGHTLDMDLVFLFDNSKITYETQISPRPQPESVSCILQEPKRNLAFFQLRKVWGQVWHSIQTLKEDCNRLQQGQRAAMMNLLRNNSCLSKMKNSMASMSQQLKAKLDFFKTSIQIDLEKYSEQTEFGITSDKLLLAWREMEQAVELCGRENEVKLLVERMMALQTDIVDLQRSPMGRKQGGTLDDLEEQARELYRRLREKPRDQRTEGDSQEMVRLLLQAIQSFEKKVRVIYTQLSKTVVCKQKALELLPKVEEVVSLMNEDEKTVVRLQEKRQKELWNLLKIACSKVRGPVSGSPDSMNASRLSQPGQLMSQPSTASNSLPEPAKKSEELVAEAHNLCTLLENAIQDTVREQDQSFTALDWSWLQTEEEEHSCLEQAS
Sequence of Mitogen-activated protein kinase 14 (Homo sapiens) (Q16539 whole entry): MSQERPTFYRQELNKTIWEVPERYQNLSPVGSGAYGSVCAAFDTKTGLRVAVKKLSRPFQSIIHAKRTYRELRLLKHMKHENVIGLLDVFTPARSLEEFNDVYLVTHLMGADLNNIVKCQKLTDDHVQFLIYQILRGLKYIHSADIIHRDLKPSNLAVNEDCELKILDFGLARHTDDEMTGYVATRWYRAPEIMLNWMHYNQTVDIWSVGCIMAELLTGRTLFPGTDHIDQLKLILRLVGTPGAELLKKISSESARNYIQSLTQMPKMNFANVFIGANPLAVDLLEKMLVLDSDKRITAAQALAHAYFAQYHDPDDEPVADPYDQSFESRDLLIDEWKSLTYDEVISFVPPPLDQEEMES
Sequence of Mast/stem cell growth factor receptor Kit (Homo sapiens) (P10721 whole entry): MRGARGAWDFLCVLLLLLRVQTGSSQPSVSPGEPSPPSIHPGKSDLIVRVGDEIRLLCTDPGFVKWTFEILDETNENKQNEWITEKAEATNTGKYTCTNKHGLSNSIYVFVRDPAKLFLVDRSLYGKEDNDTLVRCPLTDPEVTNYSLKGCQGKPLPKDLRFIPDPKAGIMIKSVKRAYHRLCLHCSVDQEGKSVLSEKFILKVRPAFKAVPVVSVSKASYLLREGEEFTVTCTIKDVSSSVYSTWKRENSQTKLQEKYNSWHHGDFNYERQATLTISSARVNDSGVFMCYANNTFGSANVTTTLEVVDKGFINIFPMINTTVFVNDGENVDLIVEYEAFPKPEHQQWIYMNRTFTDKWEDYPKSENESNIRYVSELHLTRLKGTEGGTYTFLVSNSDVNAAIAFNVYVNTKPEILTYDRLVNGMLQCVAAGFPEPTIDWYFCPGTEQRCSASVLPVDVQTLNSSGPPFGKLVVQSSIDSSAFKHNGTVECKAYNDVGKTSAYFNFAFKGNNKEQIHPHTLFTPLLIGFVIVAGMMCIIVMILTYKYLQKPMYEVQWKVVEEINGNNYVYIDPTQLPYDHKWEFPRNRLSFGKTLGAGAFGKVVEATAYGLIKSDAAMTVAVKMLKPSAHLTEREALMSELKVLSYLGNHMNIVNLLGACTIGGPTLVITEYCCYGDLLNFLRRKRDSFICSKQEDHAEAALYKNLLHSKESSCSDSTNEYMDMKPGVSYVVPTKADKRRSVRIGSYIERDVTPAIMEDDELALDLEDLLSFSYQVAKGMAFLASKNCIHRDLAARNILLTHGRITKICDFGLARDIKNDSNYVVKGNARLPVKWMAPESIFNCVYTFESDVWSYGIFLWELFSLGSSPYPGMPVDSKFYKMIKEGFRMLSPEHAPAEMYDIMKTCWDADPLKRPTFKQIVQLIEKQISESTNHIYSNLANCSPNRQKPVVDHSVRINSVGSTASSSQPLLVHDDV
Sequence of Hepatocyte growth factor receptor (Homo sapiens) (P08581 whole entry): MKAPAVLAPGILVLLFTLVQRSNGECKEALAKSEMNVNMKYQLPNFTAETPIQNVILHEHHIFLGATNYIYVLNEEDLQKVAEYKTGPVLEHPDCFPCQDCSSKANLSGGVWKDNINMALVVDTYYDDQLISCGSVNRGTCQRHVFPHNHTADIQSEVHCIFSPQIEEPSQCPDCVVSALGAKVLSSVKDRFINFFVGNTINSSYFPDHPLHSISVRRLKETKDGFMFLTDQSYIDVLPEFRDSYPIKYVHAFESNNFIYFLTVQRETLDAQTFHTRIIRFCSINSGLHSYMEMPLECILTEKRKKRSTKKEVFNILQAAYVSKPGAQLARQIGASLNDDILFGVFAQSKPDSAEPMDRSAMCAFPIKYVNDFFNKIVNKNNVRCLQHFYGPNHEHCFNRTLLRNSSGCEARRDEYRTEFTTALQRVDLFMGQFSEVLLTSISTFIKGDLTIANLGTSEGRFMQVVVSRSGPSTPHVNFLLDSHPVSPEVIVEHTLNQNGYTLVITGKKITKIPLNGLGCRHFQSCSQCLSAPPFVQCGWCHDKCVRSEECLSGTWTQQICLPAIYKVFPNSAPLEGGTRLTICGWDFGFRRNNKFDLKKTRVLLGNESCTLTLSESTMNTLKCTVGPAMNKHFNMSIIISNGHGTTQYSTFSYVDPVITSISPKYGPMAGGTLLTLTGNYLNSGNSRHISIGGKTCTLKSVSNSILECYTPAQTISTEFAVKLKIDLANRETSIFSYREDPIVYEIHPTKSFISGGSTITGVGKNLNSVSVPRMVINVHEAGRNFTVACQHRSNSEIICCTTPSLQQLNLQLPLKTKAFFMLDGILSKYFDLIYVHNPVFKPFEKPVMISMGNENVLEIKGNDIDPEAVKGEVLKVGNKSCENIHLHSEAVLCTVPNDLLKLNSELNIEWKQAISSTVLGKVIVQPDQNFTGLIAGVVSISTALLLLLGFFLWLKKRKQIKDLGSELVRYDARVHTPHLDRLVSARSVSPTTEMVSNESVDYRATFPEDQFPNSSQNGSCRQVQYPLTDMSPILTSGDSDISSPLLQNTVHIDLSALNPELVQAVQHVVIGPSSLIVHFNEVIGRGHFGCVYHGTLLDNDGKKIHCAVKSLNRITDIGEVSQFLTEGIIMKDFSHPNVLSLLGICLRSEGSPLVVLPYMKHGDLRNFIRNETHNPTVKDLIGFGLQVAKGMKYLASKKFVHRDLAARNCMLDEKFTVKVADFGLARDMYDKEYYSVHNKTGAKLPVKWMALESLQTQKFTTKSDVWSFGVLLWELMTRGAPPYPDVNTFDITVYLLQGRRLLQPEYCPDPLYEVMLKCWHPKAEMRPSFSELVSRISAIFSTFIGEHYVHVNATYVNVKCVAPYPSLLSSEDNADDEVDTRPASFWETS
Sequence of Dual specificity mitogen-activated protein kinase kinase 1 (Homo sapiens) (Q02750 whole entry): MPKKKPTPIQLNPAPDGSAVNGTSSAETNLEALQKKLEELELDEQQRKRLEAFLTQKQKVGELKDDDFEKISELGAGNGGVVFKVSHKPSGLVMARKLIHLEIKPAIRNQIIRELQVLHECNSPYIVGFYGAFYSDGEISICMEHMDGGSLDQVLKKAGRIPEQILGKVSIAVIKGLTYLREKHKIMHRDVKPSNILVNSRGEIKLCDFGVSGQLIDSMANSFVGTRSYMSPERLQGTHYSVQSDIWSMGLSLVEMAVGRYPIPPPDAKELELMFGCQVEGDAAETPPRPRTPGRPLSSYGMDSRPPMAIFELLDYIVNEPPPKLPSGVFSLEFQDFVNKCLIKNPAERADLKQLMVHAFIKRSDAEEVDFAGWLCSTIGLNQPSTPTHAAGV

- IC50 [1]: 3240 nM
Compound: OCCCNc1ccc2ncc(-c3ccccc3F)n2n1

- IC50 [1]: 8170 nM
Compound: O=c1[nH]cnc2cc3n[nH]cc3cc12

- IC50 [1]: 5150 nM
Compound: NC(=O)c1ccc(-c2cc(-c3ccccc3)cnc2N)cc1

- inhibition [2]: 80%
- inhibition [3]: 97%
Compound: CCNc1nc(C)c(-c2ccnc(Nc3ccc(N4CCNCC4)cc3)n2)s1

- IC50 [1]: 1710 nM
Compound: c1cc(-c2cnc3sc(NCC4CC4)nn23)ccn1

- IC50 [1]: 630 nM
Compound: COc1cc2ncnc(Nc3cccc(Br)c3)c2cc1OC

- IC50 [1]: 646 nM
- IC50 [4]: 575 nM
Compound: c1cc(-c2cc(C3CCNCC3)[nH]n2)ccn1

- IC50 [1]: 2800 nM
Compound: Brc1cccc(Nc2ncnc3cc4nc[nH]c4cc23)c1

- IC50 [1]: 6180 nM
Compound: CC(C)CNc1nn2c(-c3ccncc3)cnc2s1

- IC50 [1]: 120 nM
Compound: COc1cc2ncnc(Nc3cc(Br)c(O)c(Br)c3)c2cc1OC

- IC50 [1]: 1620 nM
Compound: COCCNc1ccc2ncc(-c3ccc(Cl)cc3)n2n1

- inhibition [5]: 0%
- inhibition [6]: 6%
- inhibition [7]: 1%
- inhibition [8]: 0%
- inhibition [9]: 10%
- inhibition [10]: 9%
- inhibition [11]: 1%
- inhibition [12]: 7%
- inhibition [13]: 0%
- inhibition [14]: 2%
- inhibition [15]: 8%
- inhibition [16]: 0%
- inhibition [17]: 0%
- inhibition [18]: 4%
- inhibition [19]: 11%
- inhibition [20]: 5%
- inhibition [21]: 3%
- inhibition [22]: 0%
- inhibition [3]: 87%
- inhibition [23]: 7%
- inhibition [24]: 0%
- inhibition [25]: 1%
- inhibition [26]: 1%
- inhibition [27]: 3%
- inhibition [28]: 15%
Compound: c1cc(-c2cc(C3CCNCC3)n[nH]2)ccn1

- IC50 [1]: 4090 nM
Compound: COCCNc1ccc2ncc(-c3ccc(F)cc3)n2n1

- IC50 [1]: 580 nM
Compound: Clc1ccc(Nc2ncnc3[nH]ncc23)cc1

- IC50 [1]: 4280 nM
Compound: c1ccc(-c2cnc3ccc(NCCc4ccccn4)nn23)cc1

- IC50 [1]: 1560 nM
Compound: Brc1ccc(Nc2ncnc3[nH]ncc23)cc1

- IC50 [1]: 850 nM
Compound: COC(=O)c1ccc(Nc2[nH]cnc3ncnc2-3)cc1

- IC50 [1]: 1030 nM
Compound: Fc1ccc(Nc2ncnc3[nH]cnc23)cc1

- IC50 [1]: 160 nM
Compound: NC(=O)c1ccc(Nc2ncnc3[nH]cnc23)cc1

- IC50 [1]: 1350 nM
Compound: c1ccc2cc(Nc3ncnc4[nH]ncc34)ccc2c1

- IC50 [1]: 1090 nM
Compound: Fc1cccc(Nc2ncnc3n[nH]cc23)c1

- IC50 [1]: 1530 nM
Compound: CNc1ccc2ncc(-c3cccc(O)c3)n2n1

- IC50 [1]: 1700 nM
Compound: CNc1cc2c(Nc3cccc(Br)c3)ncnc2cn1

- IC50 [1]: 2410 nM
Compound: OCCCNc1ccc2ncc(-c3ccc(F)cc3)n2n1

- IC50 [1]: 2930 nM
Compound: OCCNc1ccc2ncc(-c3ccc(Cl)cc3)n2n1

- IC50 [1]: 3800 nM
Compound: c1cnn2c(-c3ccncc3)cnc2c1

- IC50 [1]: 530 nM
Compound: COc1cc2ncnc(Nc3cccc(Cl)c3)c2cc1OC [TYRPHOSTIN AG-1478]

- IC50 [1]: 4050 nM
Compound: CNc1ccc2ncc(-c3ccc(F)cc3)n2n1
